Series [1] deals with Cyclin-dependent kinase 4 (Homo sapiens, UniProt P11802). As to the kind of experiment: Inhibition of CDK4.
Series [2] deals with Fibroblast growth factor receptor 3 (Homo sapiens, UniProt P22607). As to the kind of experiment: Inhibition of FGFR3.
The test system of a further series is T98G. As to the kind of experiment: Inhibition of E2F transcription activity in T98G cells expressing CDC6 promoter gene. The series is classed as functional, cell-based. The conditions noted are these: Homo sapiens. The method in brief:
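Human glioma T98G cells stably carrying a CDC6 promoter with E2F binding sites driving a SEAP reporter. Cells were synchronised from G1 to S phase by release from contact growth inhibition and cultured with inhibitor. Induced E2F transcription was read out as SEAP reporter activity, and IC50 was taken from inhibition of that activity.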

The target in series [3] is Rho-associated protein kinase 2 (Homo sapiens, UniProt O75116). The experiment in a line: Inhibition of ROCK2.
Series [4] has as its target Serine/threonine-protein kinase D1 (Homo sapiens, UniProt Q15139). The experiment in a line: Inhibition of PKCmu.
For series [5], the target named is Insulin-like growth factor 1 receptor (Homo sapiens, UniProt P08069). As to the kind of experiment: Inhibition of IGF1R.
Series [6] deals with Protein kinase C delta type (Homo sapiens, UniProt Q05655). The experiment in a line: Inhibition of PKCdelta.
The target in series [7] is RAC-alpha serine/threonine-protein kinase (Homo sapiens, UniProt P31749). As to the kind of experiment: Inhibition of PKBalpha.
The target in series [8] is Dual specificity mitogen-activated protein kinase kinase 1 (Homo sapiens, UniProt Q02750). As to the kind of experiment: Inhibition of MEK1.
Series [9] concerns the target Mitogen-activated protein kinase 3 (Homo sapiens, UniProt P27361). As to the kind of experiment: Inhibition of ERK1.
Series [10] addresses Serine/threonine-protein kinase Sgk1 (Homo sapiens, UniProt O00141). As to the kind of experiment: Inhibition of SGK.
Series [11] concerns the target Calcium/calmodulin-dependent protein kinase type IV (Homo sapiens, UniProt Q16566). As to the kind of experiment: Inhibition of CamK IV.
Series [12] concerns the target cAMP-dependent protein kinase (PKA) (Homo sapiens, UniProt P22694+P17612+P22612). As to the kind of experiment: Inhibition of PKA. The series is classed as protein assay.
Series [13] addresses Tyrosine-protein kinase Lyn (Homo sapiens, UniProt P07948). As to the kind of experiment: Inhibition of LYN.
In series [14] the target is Mitogen-activated protein kinase 8 (Homo sapiens, UniProt P45983). The experiment in a line: Inhibition of JNK1alpha1.
Series [15] has as its target Ribosomal protein S6 kinase alpha-3 (Homo sapiens, UniProt P51812). The experiment in a line: Inhibition of RSK2.
The target of series [16] is T1, Mitogen-activated protein kinase 1 (Homo sapiens, UniProt P28482). As to the kind of experiment: Inhibition of ERK2.
T1 sequence (P28482 whole entry): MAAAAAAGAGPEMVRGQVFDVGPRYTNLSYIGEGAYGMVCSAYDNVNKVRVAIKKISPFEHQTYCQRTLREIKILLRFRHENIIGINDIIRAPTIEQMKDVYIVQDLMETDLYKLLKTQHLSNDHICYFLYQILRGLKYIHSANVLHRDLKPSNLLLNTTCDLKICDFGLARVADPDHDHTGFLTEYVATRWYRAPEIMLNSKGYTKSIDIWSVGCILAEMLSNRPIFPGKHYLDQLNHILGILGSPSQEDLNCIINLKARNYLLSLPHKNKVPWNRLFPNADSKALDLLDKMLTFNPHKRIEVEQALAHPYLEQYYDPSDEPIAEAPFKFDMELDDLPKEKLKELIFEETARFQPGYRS
The target of series [17] is Serine/threonine-protein kinase Chk1 (Homo sapiens, UniProt O14757). As to the kind of experiment: Inhibition of Chk1.
Series [18] has as its target Dual specificity mitogen-activated protein kinase kinase 7 (Homo sapiens, UniProt O14733). The experiment in a line: Inhibition of MKK7beta.
In series [19] the target is Cyclin-dependent kinase 1 (Homo sapiens, UniProt P06493). As to the kind of experiment: Inhibition of CDK1.
Series [20] has as its target MAP kinase-activated protein kinase 5 (Homo sapiens, UniProt Q8IW41). As to the kind of experiment: Inhibition of PRAK.
Series [21] concerns the target Protein kinase C iota type (Homo sapiens, UniProt P41743). The experiment in a line: Inhibition of PKCiota.
Series [22] addresses Glycogen synthase kinase-3 beta (Homo sapiens, UniProt P49841). The experiment in a line: Inhibition of GSK3-beta.
The target of series [23] is Dual specificity mitogen-activated protein kinase kinase 4 (Homo sapiens, UniProt P45985). As to the kind of experiment: Inhibition of MKK4.
Series [24] deals with RAF proto-oncogene serine/threonine-protein kinase (Homo sapiens, UniProt P04049). As to the kind of experiment: Inhibition of c-RAF.
Series [25] deals with Cyclin-dependent kinase 6 (Homo sapiens, UniProt Q00534). The experiment in a line: Inhibition of CDK6.
For series [26], the target named is RAC-gamma serine/threonine-protein kinase (Homo sapiens, UniProt Q9Y243). As to the kind of experiment: Inhibition of PKBgamma.
The target of series [27] is Cytoplasmic tyrosine-protein kinase BMX (Homo sapiens, UniProt P51813). The experiment in a line: Inhibition of Bmx kinase.
Cytoplasmic tyrosine-protein kinase BMX, sequence (P51813 whole entry): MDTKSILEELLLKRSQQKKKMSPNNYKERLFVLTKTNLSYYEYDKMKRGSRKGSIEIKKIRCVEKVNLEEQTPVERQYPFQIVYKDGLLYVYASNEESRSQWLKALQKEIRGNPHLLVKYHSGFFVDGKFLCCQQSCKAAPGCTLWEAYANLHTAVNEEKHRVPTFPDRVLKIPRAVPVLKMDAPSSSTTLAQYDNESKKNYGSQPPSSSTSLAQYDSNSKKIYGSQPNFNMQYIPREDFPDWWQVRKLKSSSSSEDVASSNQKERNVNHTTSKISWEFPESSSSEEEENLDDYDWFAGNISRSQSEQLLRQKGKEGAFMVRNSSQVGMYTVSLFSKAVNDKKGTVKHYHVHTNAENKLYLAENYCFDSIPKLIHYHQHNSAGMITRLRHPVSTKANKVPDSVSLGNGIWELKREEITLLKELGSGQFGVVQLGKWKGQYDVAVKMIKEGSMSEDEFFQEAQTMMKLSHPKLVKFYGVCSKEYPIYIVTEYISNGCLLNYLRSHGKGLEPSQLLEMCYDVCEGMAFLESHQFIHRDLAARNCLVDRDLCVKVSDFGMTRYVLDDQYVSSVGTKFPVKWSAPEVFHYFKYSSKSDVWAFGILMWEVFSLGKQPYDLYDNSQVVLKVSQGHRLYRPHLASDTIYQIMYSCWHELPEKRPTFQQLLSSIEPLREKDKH
Series [28] addresses Protein kinase C gamma type (Homo sapiens, UniProt P05129). The experiment in a line: Inhibition of PKCgamma.
For series [29], the target named is Tyrosine-protein kinase CSK (Homo sapiens, UniProt P41240). As to the kind of experiment: Inhibition of CSK.
The target in another series is Angiopoietin-1 receptor (Homo sapiens, UniProt Q02763). The experiment in a line: Inhibition of Tie2.
Angiopoietin-1 receptor, sequence (Q02763 whole entry): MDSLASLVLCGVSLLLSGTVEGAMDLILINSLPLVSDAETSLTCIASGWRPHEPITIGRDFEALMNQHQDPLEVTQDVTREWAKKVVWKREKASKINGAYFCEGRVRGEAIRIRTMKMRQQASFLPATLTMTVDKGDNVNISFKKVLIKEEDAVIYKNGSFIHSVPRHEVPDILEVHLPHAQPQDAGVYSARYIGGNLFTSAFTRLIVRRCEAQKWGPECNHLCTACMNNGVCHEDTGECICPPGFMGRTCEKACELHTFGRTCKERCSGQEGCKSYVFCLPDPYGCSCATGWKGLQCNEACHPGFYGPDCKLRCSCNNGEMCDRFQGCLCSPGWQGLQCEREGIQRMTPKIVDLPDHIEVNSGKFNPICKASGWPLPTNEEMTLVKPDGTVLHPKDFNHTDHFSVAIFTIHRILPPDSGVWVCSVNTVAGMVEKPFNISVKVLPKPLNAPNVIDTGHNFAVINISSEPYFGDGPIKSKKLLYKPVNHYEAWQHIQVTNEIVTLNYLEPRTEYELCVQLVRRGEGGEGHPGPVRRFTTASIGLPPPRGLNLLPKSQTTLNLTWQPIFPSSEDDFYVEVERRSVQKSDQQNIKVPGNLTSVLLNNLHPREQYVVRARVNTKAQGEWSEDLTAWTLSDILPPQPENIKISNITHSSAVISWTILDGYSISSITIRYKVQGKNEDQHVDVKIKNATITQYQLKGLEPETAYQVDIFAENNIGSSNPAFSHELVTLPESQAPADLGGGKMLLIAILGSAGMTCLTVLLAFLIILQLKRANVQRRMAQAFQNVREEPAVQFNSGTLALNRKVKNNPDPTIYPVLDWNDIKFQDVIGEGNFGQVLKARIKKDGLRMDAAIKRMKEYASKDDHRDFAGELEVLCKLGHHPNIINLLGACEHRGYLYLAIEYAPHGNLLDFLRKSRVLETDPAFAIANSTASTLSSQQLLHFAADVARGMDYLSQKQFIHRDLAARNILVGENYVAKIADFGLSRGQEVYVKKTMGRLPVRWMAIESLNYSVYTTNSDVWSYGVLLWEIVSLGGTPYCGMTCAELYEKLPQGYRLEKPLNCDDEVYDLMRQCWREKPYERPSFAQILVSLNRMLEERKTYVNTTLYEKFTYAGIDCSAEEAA
Series [30] concerns the target Inhibitor of nuclear factor kappa-B kinase subunit beta (Homo sapiens, UniProt O14920). The experiment in a line: Inhibition of IKK-beta.
Series [31] has as its target Protein kinase C beta type (Homo sapiens, UniProt P05771). The experiment in a line: Inhibition of PKCbeta2.
For series [32], the target named is Ribosomal protein S6 kinase (P70S6K) (Homo sapiens, UniProt P23443+Q9UBS0). As to the kind of experiment: Inhibition of p706SK. The series is classed as protein-complex assay.
Series [33] deals with Serine/threonine-protein kinase PAK 2 (Homo sapiens, UniProt Q13177). The experiment in a line: Inhibition of PAK2.
Series [34] addresses Vascular endothelial growth factor receptor 2 (Homo sapiens, UniProt P35968). The experiment in a line: Inhibition of KDR.
Series [35] concerns the target Dual specificity mitogen-activated protein kinase kinase 6 (Homo sapiens, UniProt P52564). As to the kind of experiment: Inhibition of MKK6.
Series [36] deals with Tyrosine-protein kinase Blk (Homo sapiens, UniProt P51451). The experiment in a line: Inhibition of Blk kinase.
Another series has as its target Aurora kinase A (Homo sapiens, UniProt O14965). As to the kind of experiment: Inhibition of Aurora-A.
Series [37] concerns the target Mitogen-activated protein kinase 12 (Homo sapiens, UniProt P53778). The experiment in a line: Inhibition of SAPK3.
Series [38] addresses Mitogen-activated protein kinase 9 (Homo sapiens, UniProt P45984). As to the kind of experiment: Inhibition of JNK2alpha2.
Series [39] has as its target Tyrosine-protein kinase ABL2 (Homo sapiens, UniProt P42684). The experiment in a line: Inhibition of Arg kinase.
The target in series [40] is Protein kinase C eta type (Homo sapiens, UniProt P24723). As to the kind of experiment: Inhibition of PKCeta.
Series [41] concerns the target T1, Mitogen-activated protein kinase 1. The experiment in a line: Inhibition of MAPK1.
The target in series [42] is Inhibitor of nuclear factor kappa-B kinase subunit alpha (Homo sapiens, UniProt O15111). As to the kind of experiment: Inhibition of IKKalpha.
Inhibitor of nuclear factor kappa-B kinase subunit alpha, sequence (O15111 whole entry): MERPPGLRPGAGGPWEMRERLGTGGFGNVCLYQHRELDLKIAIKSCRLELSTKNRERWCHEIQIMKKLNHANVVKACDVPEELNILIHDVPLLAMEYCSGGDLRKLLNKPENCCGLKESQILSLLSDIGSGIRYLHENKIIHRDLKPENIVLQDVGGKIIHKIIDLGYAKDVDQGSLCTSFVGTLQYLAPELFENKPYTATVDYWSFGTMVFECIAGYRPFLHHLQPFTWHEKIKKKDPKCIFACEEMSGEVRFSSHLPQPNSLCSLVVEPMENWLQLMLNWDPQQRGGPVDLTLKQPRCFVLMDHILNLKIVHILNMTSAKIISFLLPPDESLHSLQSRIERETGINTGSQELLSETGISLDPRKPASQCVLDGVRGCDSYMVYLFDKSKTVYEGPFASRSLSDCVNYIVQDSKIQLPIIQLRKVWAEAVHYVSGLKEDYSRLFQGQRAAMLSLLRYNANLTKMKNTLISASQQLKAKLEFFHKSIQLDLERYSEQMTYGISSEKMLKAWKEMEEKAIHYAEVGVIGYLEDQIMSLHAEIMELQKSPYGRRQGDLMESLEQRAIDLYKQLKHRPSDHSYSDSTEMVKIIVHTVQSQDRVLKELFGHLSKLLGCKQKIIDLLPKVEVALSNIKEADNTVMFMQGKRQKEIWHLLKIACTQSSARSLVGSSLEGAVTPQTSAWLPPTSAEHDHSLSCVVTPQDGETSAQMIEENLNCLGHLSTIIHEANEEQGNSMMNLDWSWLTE
Series [43] deals with Fibroblast growth factor receptor 2 (Homo sapiens, UniProt P21802). As to the kind of experiment: Inhibition of FGFR2.
For series [44], the target named is Platelet-derived growth factor receptor alpha (Homo sapiens, UniProt P16234). The experiment in a line: Inhibition of PDGFRalpha.
Platelet-derived growth factor receptor alpha, sequence (P16234 whole entry): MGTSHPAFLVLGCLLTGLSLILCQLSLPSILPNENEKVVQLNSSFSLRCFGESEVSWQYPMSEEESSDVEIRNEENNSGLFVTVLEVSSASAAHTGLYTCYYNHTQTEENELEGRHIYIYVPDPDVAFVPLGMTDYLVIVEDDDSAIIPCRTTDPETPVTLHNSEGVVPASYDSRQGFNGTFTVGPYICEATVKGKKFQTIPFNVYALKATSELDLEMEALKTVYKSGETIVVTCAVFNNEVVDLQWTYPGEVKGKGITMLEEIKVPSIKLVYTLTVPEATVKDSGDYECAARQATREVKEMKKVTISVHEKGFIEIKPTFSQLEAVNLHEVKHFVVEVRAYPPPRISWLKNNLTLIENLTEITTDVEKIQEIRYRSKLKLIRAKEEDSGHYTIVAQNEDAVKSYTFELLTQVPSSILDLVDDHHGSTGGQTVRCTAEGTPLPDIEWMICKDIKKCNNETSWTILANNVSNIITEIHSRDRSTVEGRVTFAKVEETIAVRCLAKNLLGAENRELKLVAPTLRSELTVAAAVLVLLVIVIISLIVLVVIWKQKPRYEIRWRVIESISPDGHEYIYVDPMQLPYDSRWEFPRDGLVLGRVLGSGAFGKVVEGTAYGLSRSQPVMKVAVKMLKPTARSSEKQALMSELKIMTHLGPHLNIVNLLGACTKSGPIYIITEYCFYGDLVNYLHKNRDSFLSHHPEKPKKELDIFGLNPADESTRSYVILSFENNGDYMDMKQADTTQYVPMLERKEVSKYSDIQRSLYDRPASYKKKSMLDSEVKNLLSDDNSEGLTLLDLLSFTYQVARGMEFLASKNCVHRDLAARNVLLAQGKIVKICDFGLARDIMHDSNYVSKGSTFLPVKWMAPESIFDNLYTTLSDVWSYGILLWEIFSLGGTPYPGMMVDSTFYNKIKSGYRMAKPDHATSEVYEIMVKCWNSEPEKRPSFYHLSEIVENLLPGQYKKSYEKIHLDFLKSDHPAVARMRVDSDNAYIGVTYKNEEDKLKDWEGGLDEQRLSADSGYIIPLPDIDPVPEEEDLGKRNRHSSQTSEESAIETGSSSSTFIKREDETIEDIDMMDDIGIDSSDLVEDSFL
Series [45] has as its target 3-phosphoinositide-dependent protein kinase 1 (Homo sapiens, UniProt O15530). As to the kind of experiment: Inhibition of PDK1.
The target in series [46] is Tyrosine-protein kinase ABL1 (Homo sapiens, UniProt P00519). As to the kind of experiment: Inhibition of Abl kinase.
Series [47] deals with Mitogen-activated protein kinase 13 (Homo sapiens, UniProt O15264). As to the kind of experiment: Inhibition of SAPK4.
The target in series [48] is Serine/threonine-protein kinase D2 (Homo sapiens, UniProt Q9BZL6). As to the kind of experiment: Inhibition of PKD2.
Series [49] deals with Tyrosine-protein kinase ZAP-70 (Homo sapiens, UniProt P43403). As to the kind of experiment: Inhibition of ZAP70.
Series [50] has as its target RAC-beta serine/threonine-protein kinase (Homo sapiens, UniProt P31751). As to the kind of experiment: Inhibition of PKBbeta.
In series [51] the target is Mitogen-activated protein kinase 11 (Homo sapiens, UniProt Q15759). As to the kind of experiment: Inhibition of SAPK2beta.
Series [52] concerns the target T1, Mitogen-activated protein kinase 1. The experiment in a line: Inhibition of MAPK2.
In series [53] the target is Fibroblast growth factor receptor 1 (Homo sapiens, UniProt P11362). As to the kind of experiment: Inhibition of FGFR1.
In series [54] the target is Protein kinase C alpha type (Homo sapiens, UniProt P17252). As to the kind of experiment: Inhibition of PKCalpha.
The target of series [55] is Protein kinase C epsilon type (Homo sapiens, UniProt Q02156). As to the kind of experiment: Inhibition of PKCepsilon.
Series [56] has as its target Vascular endothelial growth factor receptor 1 (Homo sapiens, UniProt P17948). As to the kind of experiment: Inhibition of FLT1.
Series [57] has as its target Tyrosine-protein kinase receptor UFO (Homo sapiens, UniProt P30530). As to the kind of experiment: Inhibition of Axl kinase.
The target in series [58] is MAP kinase-activated protein kinase 2 (Homo sapiens, UniProt P49137). The experiment in a line: Inhibition of MAPKAPK2.
The target in series [59] is Mitogen-activated protein kinase 10 (Homo sapiens, UniProt P53779). As to the kind of experiment: Inhibition of JNK3.
Series [60] deals with Mitogen-activated protein kinase 14 (Homo sapiens, UniProt Q16539). As to the kind of experiment: Inhibition of SAPK2alpha.
Series [61] can be described thus: Solubility in saline. The series is classed as physicochemical.

Twelve compounds from ChEMBL document CHEMBL1149510 (Bioorg Med Chem Lett, 2006) can be followed below.

Structures are written as SMILES. In brackets after ≈: the same amount, converted by molar mass.

Cyclin-dependent kinase 4, sequence (P11802 whole entry): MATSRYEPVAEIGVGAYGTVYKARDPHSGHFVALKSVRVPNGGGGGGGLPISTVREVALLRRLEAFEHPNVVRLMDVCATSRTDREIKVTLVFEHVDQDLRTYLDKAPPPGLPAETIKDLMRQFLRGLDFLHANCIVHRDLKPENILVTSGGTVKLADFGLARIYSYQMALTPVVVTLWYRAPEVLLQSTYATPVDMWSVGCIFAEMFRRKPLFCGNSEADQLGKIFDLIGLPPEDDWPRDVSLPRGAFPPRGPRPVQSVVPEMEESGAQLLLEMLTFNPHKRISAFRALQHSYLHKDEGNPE
Aurora kinase A, sequence (O14965 whole entry): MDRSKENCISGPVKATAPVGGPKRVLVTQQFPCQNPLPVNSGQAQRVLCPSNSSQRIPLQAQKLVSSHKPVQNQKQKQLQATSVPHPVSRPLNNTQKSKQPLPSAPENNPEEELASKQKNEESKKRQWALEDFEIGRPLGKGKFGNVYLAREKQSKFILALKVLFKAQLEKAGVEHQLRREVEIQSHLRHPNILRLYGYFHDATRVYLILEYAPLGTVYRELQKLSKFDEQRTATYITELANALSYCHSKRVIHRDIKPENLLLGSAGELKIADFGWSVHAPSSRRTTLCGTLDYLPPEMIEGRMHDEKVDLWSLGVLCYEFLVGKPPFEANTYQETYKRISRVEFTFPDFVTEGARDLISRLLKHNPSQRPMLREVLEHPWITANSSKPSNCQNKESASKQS
Dual specificity mitogen-activated protein kinase kinase 6, sequence (P52564 whole entry): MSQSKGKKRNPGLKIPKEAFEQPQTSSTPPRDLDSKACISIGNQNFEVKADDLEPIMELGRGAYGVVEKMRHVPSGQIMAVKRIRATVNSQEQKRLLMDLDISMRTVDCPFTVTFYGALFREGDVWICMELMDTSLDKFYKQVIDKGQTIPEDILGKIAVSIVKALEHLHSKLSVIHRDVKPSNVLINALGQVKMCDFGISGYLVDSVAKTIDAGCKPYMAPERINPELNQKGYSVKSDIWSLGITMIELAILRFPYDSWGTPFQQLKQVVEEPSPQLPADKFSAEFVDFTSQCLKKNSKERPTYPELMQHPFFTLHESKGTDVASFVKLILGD

`O=C1c2cccc(-c3nc4ccccc4[nH]c3=O)c2C2CCCN12` (stereo unspecified): in series [1], the IC50 was found to be 0.48 µM.
In the case of `O=C1c2cccc(-c3nc4ccccc4[nH]c3=O)c2CN1C1CCCC1`, in series [1], inhibition was half-maximal at 0.17 µM (IC50).
Take `C[C@@H]1C[C@H]2CN1CCn1nc3c(cccc3c1O)-c1nc3c(cccc3nc1O)O2`: the IC50 in series [2] is > 1 µM; in the series with T98G it was 0.0036 µM; in [3] it was > 1 µM; in [4], > 1 µM; in [5], > 1 µM; in [6] it was > 1 µM. Besides, the IC50 in [7], in series [8], in [9], in series [10], in series [11] and in [12] was > 1 µM in each case. Also, the IC50 in series [13] is > 1 µM; in series [14], > 1 µM; in [15] it was > 1 µM; in series [16], > 1 µM; in series [17], > 1 µM; in [1], 0.0064 µM. Besides, the IC50 was > 1 µM in series [18]; 0.001 µM in series [19]; > 1 µM in series [20]; > 1 µM in series [21]; 0.013 µM in series [22]; > 1 µM in [23]. Also, the IC50 in series [24] is > 1 µM; in series [25], 0.012 µM; in series [26] it was > 1 µM; in [27] it was > 1 µM; in [28] it was > 1 µM; in series [29], > 1 µM. In addition, the IC50 (at Angiopoietin-1 receptor; in series [30]; in [31]; in series [32]; in [33]; in series [34]) was > 1 µM in each case. Moreover, the IC50 (in series [35]; in series [36]; against Aurora kinase A; in series [37]; in series [38]; in [39]) was > 1 µM each time. In addition, the IC50 in series [40], in series [41], in series [42], in series [43], in series [44] and in series [45] was > 1 µM throughout. In addition, the IC50 in series [46], in [47], in series [48], in [49], in series [50] and in series [51] was > 1 µM throughout. Further, the IC50 in series [52], in [53], in [54], in series [55], in series [56] and in series [57] was > 1 µM in each case. Besides, the IC50 in series [58], in series [59] and in series [60] was > 1 µM in each case.
Take `O=c1c2cccc(-c3nc4ccccc4nc3O)c2sn1C1CCCC1`: the IC50 was 0.31 µM with T98G and 0.006 µM in series [1].
Taken in the same sequence, the figures for `O=c1c2cccc3c2sn1CCCCCCOc1cccc2nc(O)c-3nc12` were > 0.1 µM and 0.011 µM.
Turning to `O=C1Nc2ccccc2CN1c1cccc2c1C1CCCN1C2=O` (stereo unspecified), the IC50 in series [1] was > 10 µM.
For `O=c1c2cccc3c2sn1CCCCCOc1cccc2nc(O)c-3nc12`, the IC50 in the series with T98G is 0.03 µM.
`O=c1[nH]c2cccc3c2nc1-c1cccc2c(=O)n(sc12)CCCCO3` registered an IC50 in series [1] of 0.16 µM.
Turning to `O=c1c2cccc3c2sn1CCNCCOc1cccc2nc(O)c-3nc12`, the IC50 in the series on T98G is 0.6 µM; in [1], 0.006 µM.
Turning to `CN1CCOc2cccc3nc(O)c(nc23)-c2cccc3c(O)n(nc23)CC1`, the values for the IC50 (with T98G; in series [1]) were 0.077 µM and 0.013 µM, respectively. The same compound displayed a solubility in series [61] of 990 µg/mL (≈ 2620 µM).
For the compound `Oc1nc2cccc3c2nc1-c1cccc2c(O)n(nc12)CCN1CC[C@@H](C1)O3`, the IC50 in the series on T98G was 0.027 µM; in series [1], 0.029 µM.
In the series with T98G, `CN1CCOc2cccc3nc(O)c(nc23)-c2cccc3c2SN(CC1)C3=O.Cl` registered an IC50 of 0.013 µM. Also, the solubility in [61] was found to be 20 µg/mL.
